Consider one compound from ChEMBL document CHEMBL1133473, “Synthesis and antiviral activity of 4-benzyl pyridinone derivatives as potent and selective non-nucleoside human immunodeficiency virus type 1 reverse transcriptase inhibitors” (J Med Chem, 2000).

A value given as a limit tells only on which side of the number the result lay.

In experiment [1] the test system is CEM-SS. Kind of experiment: Tested for inhibitory concentration on HIV-I Lai wild type in CEM-SS cell line. Type of experiment: functional, cell-based. To be noted: Homo sapiens. The essentials: (§1)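 CEM-SS lymphocytic cells infected with 100 TCID50 of HIV-1 LAI, or of the nevirapine-resistant N119 strain carrying an RT codon 181 mutation. Virus adsorbed 30 min, unbound virus removed by two washes, then cells cultured 5 days with serial compound dilutions. Read-out: RT activity of particles released into the supernatant. IC50 from a computer median effect plot of dose-effect data.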

Experiment [2] deals with CEM-SS. Kind of experiment: Tested for cytotoxic concentration on HIV-I Lai wild type in CEM-SS cell line. Type of experiment: functional. To be noted: Homo sapiens. The essentials: (§2)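 CEM-SS cells, uninfected, cultured 5 days with compound. Compounds were taken from a DMSO solution at 10^-2 M (10^-3 M or lower if insoluble), diluted 1:100 in medium, then serially diluted in medium.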

The test system of experiment [3] is Human immunodeficiency virus 1. Kind of experiment: Inhibitory concentration against HIV-1 AZTres. Type of experiment: functional, organism-based. The essentials: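 AZT-resistant HIV-1 isolate A018 G910-6 tested in cell culture; virus production measured as RT activity of particles released into the culture supernatant.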
For experiment [4], the system named is Human immunodeficiency virus 1. Kind of experiment: Inhibitory concentration against HIV-1 Bal/Mono. Type of experiment: functional, organism-based. The essentials:
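Macrophage-tropic HIV-1 Bal in monocyte-derived macrophages kept serum-free in AIM V medium with 100 U/mL GM-CSF. Virus output measured as supernatant particle-associated RT activity.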

Experiment [5] can be described thus: Inhibitory concentration against HIV-2 D 194. It is filed as functional. The essentials:
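Cell-based antiviral assay against this HIV-2 isolate. Compounds were dissolved in DMSO as 10^-2 M stocks, or 10^-3 M or lower when insoluble, diluted 1% in culture medium, then serially diluted in medium. Virus production was read as reverse transcriptase activity of particles released into the culture supernatant. IC50 was taken from a median-effect plot of the dose-effect data.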

Experiment [6] concerns Human immunodeficiency virus 1. The experiment is described as follows: Inhibitory concentration against HIV-1 IIIB strain. Type of experiment: functional, organism-based. The essentials: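 MT4 cells infected with HIV-1 IIIB; antiviral effect read as protection from virus-induced cytopathogenicity by MTT. Compounds taken from DMSO stock, diluted in culture medium.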
For experiment [7], the system named is Human immunodeficiency virus 1. Kind of experiment: Tested for cytotoxic concentration on HIV-I nevirapine resistant strain. Type of experiment: functional. In a few lines: as §2
For experiment [8], the system named is Human immunodeficiency virus 1. Kind of experiment: Tested for inhibitory concentration on HIV-I nevirapine resistant strain. It is filed as functional, organism-based. The essentials: as §1
In experiment [9] the test system is MT4. The experiment is described as follows: Cytotoxicity against MT-4 cells infected with HIV-1 AZTres. It is filed as functional. To be noted: Homo sapiens.
Experiment [10] concerns MT4. Kind of experiment: Cytotoxicity against MT-4 cells infected with HIV-1 IIIB strain. Type of experiment: functional. To be noted: Homo sapiens.
The nature of experiment [11]: Cytotoxicity against Macrophages infected with HIV-1 Bal/Mono. It is filed as functional. The note with it: Human immunodeficiency virus 1.
Experiment [12] is described as follows: Cytotoxicity against PBMC cells infected with HIV-1 IIIB strain. Type of experiment: functional. To be noted: Human immunodeficiency virus 1, PBMC.
Experiment [13] can be described thus: Cytotoxicity against PBMC cells infected with HIV-2 D 194. Type of experiment: functional. The note with it: Human immunodeficiency virus 2, PBMC.
In experiment [14] the target is Human immunodeficiency virus type 1 reverse transcriptase (Human immunodeficiency virus 1, UniProt Q72547). The experiment is described as follows: Tested for inhibitory concentration on HIV-1 Reverse transcriptase in the presence of poly(c)-oligo-(dG). In a few lines:
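Recombinant HIV-1 RT purified from yeast, 20-50 nM. Reaction at 37 °C for 10 min in 50 mM Tris-HCl pH 8.0, 5 mM MgCl2, 4 mM DTT, 80 mM KCl, BSA, 0.48 A260 units/mL poly(C)-oligo(dG) (5:1), 2 µM dGTP plus [3H]dGTP. Stopped with cold 10% TCA plus 0.1 M pyrophosphate; precipitates filtered, scintillation counted. Compounds dissolved in DMSO.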

A short description of experiment [15]: Selectivity index is the ratio of CC50 to IC50 against HIV-1 nevirapine resistant strain. It is filed as functional.
The subject of experiment [16] is Human immunodeficiency virus 1. The experiment is described as follows: Selectivity index is the ratio of CC50 to IC50. Type of experiment: functional.

As usually defined, the IC50 is the concentration at which inhibition is half-maximal. For orientation: CC50 means the concentration giving 50% cytotoxicity. Low values mean harm at low concentration, high ones better tolerance by the cells. On to `CCc1c(C)nc(O)c(N)c1Cc1cc(C)cc(C)c1`, for which the 50% inhibitory concentration (IC50) is 0.017 µM in the experiment on CEM-SS [1]; 4.35 µM in [3]; 0.13 µM in [4]; over 10 µM in [5]; 0.31 µM in [6]; 0.5 µM in [6] (Human immunodeficiency virus 1). Further, the IC50 in experiment [8] worked out at 1 µM; in experiment [14], 0.1 µM. In addition, the half-maximal cytotoxic concentration (CC50) (in the experiment on CEM-SS [2]; in [7]; in the experiment with MT4 [9]; in the experiment with MT4 [10]; in [11]; in [12]) was over 10 µM throughout. Moreover, the 50% cytotoxic concentration (CC50) in experiment [13] is over 10 µM. Besides, the values for the SI in experiment [15] and in experiment [16] were over 10 and over 588, respectively.
